≈ marks a conversion by molar mass, not a printed value. Calls of active or inactive are those of the source. The calls are words filed in the database; no cut-off is given here.
Legend:
[1] = system: RAW264.7; assay: Cytotoxicity against mouse RAW264.7 cells assessed as cell death at 12.5 uM after 48 hrs by MTT assay; type: functional; details: pooled result: one value given for 2 cell lines, strains, targets or settings
Method in brief: (§1)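 Both cell lines were seeded at 1×10⁴ cells per well, with viability checked first by trypan blue exclusion. Compounds were tested in triplicate for 48 h at 37 °C in 5% CO₂. Medium was then replaced with serum-free DMEM, MTT was added, and plates were held 3 h at 37 °C. Formazan was dissolved in DMSO for 15 min and read at 570 nm. % cell death = (A_DMSO − A_sample)/A_DMSO × 100.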

[2] = system: RAW264.7; assay: Cytotoxicity against mouse RAW264.7 cells assessed as cell death at 25 uM after 48 hrs by MTT assay; type: functional; details: pooled result: one value given for 2 cell lines, strains, targets or settings; method in brief: as §1
[3] = system: RAW264.7; assay: Cytotoxicity against mouse RAW264.7 cells assessed as cell death at 50 uM after 48 hrs by MTT assay; type: functional; details: pooled result: one value given for 2 cell lines, strains, targets or settings; method in brief: as §1
[4] = system: RAW264.7; assay: Cytotoxicity against mouse RAW264.7 cells assessed as cell death at 100 uM after 48 hrs by MTT assay; type: functional; details: pooled result: one value given for 2 cell lines, strains, targets or settings; method in brief: as §1
[5] = system: RAW264.7; assay: Cytotoxicity against mouse RAW264.7 cells after 48 hrs by MTT assay; type: functional, cell-based; details: RAW264.7, 48 h
Method in brief: (§2)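 Cells seeded at 1 x 10^4 per well (viability by Trypan blue exclusion) and treated in triplicate at 100, 50, 25 and […], 48 h at 37 °C, 5% CO2. Medium was then replaced with serum-free DMEM plus MTT for 3 h. Formazan was dissolved in DMSO for 15 min at 37 °C and read at 570 nm. % cell death was taken relative to vehicle (DMSO) control, and IC50 derived from it.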

[6] = system: HT-29; assay: Cytotoxicity against human HT-29 cells after 48 hrs by MTT assay; type: functional, cell-based; details: HT-29, 48 h; method in brief: as §2
[7] = system: Escherichia coli; assay: Antibacterial activity against Escherichia coli after 16 hrs by broth dilution method; type: functional
Method in brief: (§3)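 Compound stocks at 1 mg/mL in DMF, serially twofold diluted in trypticase soya broth tubes. Organisms were grown 6 h at 37 °C in trypticase soya broth, adjusted to McFarland […] (10^8 cfu/mL) in PBS, then diluted 10^3-fold in broth to 10^5 cfu/mL; 1 mL of this inoculum was added per tube. Tubes were incubated 16 h at 37 °C, with inoculum and broth controls. MIC was read as the lowest concentration with no visible growth.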

[8] = system: Staphylococcus aureus; assay: Antibacterial activity against Staphylococcus aureus after 16 hrs by broth dilution method; type: functional; method in brief: as §3
[9] = system: Pseudomonas aeruginosa; assay: Antibacterial activity against Pseudomonas aeruginosa after 16 hrs by broth dilution method; type: functional; method in brief: as §3
[10] = system: Bacillus cereus; assay: Antibacterial activity against Bacillus cereus after 16 hrs by broth dilution method; type: functional; method in brief: as §3
[11] = system: Candida albicans; assay: Antifungal activity against Candida albicans after 16 hrs by broth dilution method; type: functional; method in brief: as §3
[12] = system: HT-29; assay: Cytotoxicity against human HT-29 cells assessed as cell death at 12.5 uM after 48 hrs by MTT assay; type: functional; details: pooled result: one value given for 2 cell lines, strains, targets or settings; method in brief: as §1
[13] = system: HT-29; assay: Cytotoxicity against human HT-29 cells assessed as cell death at 25 uM after 48 hrs by MTT assay; type: functional; details: pooled result: one value given for 2 cell lines, strains, targets or settings; method in brief: as §1
[14] = system: RAW264.7; assay: Cytotoxicity against mouse RAW264.7 cells assessed as cell death at 2.5 uM after 48 hrs by MTT assay; type: functional
[15] = system: HT-29; assay: Cytotoxicity against human HT-29 cells assessed as cell death at 2.5 uM after 48 hrs by MTT assay; type: functional

Structure (SMILES)	Activity [1]	Activity [2]	Activity [3]	Activity [4]	IC50 [5]	IC50 [6]	MIC [7]	MIC [8]	MIC [9]	MIC [10]	MIC [11]	Activity [12]	Activity [13]	Activity [14]	Activity [15]
CS(=O)(=O)c1ccc(Cc2nnc3n2N=C(c2ccc(Cl)cc2Cl)CS3)cc1	27.99%	24.19%	27.33%	30.99%	> 100 µM	> 100 µM	3.12 µg/mL (≈ 6.89 µM)	12.5 µg/mL (≈ 27.6 µM)	6.25 µg/mL (≈ 13.8 µM)	6.25 µg/mL (≈ 13.8 µM)	6.25 µg/mL (≈ 13.8 µM)	–	–	–	–
Cc1ccc(C2=Nn3c(Cc4ccc(S(C)(=O)=O)cc4)nnc3SC2)cc1	inactive	1.26%	37.91%	38.53%	> 100 µM	> 100 µM	12.5 µg/mL (≈ 31.4 µM)	12.5 µg/mL (≈ 31.4 µM)	12.5 µg/mL (≈ 31.4 µM)	12.5 µg/mL (≈ 31.4 µM)	1.56 µg/mL (≈ 3.92 µM)	inactive	–	–	–
OC(Cn1cncn1)(Cn1cncn1)c1ccc(F)cc1F [FLUCONAZOLE]	–	–	–	–	–	–	–	–	–	–	0.8 µg/mL (≈ 2.61 µM)	–	–	–	–
CS(=O)(=O)c1ccc(Cc2nnc3n2N=C(c2cc(Cl)sc2Cl)CS3)cc1	inactive	inactive	25.54%	47.27%	> 100 µM	> 100 µM	6.25 µg/mL (≈ 13.6 µM)	6.25 µg/mL (≈ 13.6 µM)	6.25 µg/mL (≈ 13.6 µM)	6.25 µg/mL (≈ 13.6 µM)	3.12 µg/mL (≈ 6.8 µM)	inactive	inactive	–	–
CS(=O)(=O)c1ccc(Cc2nnc3n2N=C(c2cc(Cl)cc4c2-c2ccc(Cl)cc2C4)CS3)cc1	41.05%	44.8%	43.12%	50.33%	100 µM	100 µM	6.25 µg/mL (≈ 11.5 µM)	12.5 µg/mL (≈ 23.1 µM)	3.12 µg/mL (≈ 5.77 µM)	6.25 µg/mL (≈ 11.5 µM)	6.25 µg/mL (≈ 11.5 µM)	–	–	–	–
CS(=O)(=O)c1ccc(Cc2nnc3n2N=C(c2ccccc2)CS3)cc1	41.97%	50.95%	46.73%	55.51%	25 µM	25 µM	6.25 µg/mL (≈ 16.3 µM)	6.25 µg/mL (≈ 16.3 µM)	6.25 µg/mL (≈ 16.3 µM)	6.25 µg/mL (≈ 16.3 µM)	25 µg/mL (≈ 65 µM)	–	–	–	–
CC1(C)S[C@@H]2[C@H](NC(=O)Cc3ccccc3)C(=O)N2[C@H]1C(=O)O [PENICILLIN G]	–	–	–	–	–	–	0.12 µg/mL (≈ 0.359 µM)	0.12 µg/mL (≈ 0.359 µM)	0.12 µg/mL (≈ 0.359 µM)	0.12 µg/mL (≈ 0.359 µM)	–	–	–	–	–
CS(=O)(=O)c1ccc(Cc2nnc3n2N=C(c2ccc(O)c(C(N)=O)c2)CS3)cc1	24.81%	24.66%	33.06%	37.08%	> 100 µM	> 100 µM	6.25 µg/mL (≈ 14.1 µM)	12.5 µg/mL (≈ 28.2 µM)	6.25 µg/mL (≈ 14.1 µM)	3.12 µg/mL (≈ 7.05 µM)	3.12 µg/mL (≈ 7.05 µM)	–	–	–	–
CS(=O)(=O)c1ccc(Cc2nnc3n2N=C(c2cc(Cl)sc2S(N)(=O)=O)CS3)cc1	22.8%	18.66%	27.46%	35.22%	> 100 µM	> 100 µM	6.25 µg/mL (≈ 12.4 µM)	12.5 µg/mL (≈ 24.8 µM)	6.25 µg/mL (≈ 12.4 µM)	12.5 µg/mL (≈ 24.8 µM)	6.25 µg/mL (≈ 12.4 µM)	–	–	–	–
COc1cccc2c1C(=O)c1c(O)c3c(c(O)c1C2=O)C[C@@](O)(C(=O)CO)C[C@@H]3O[C@H]1C[C@H](N)[C@H](O)[C@H](C)O1 [DOXORUBICIN]	–	–	–	–	–	–	–	–	–	–	–	–	–	78.2%	78.2%
CS(=O)(=O)c1ccc(Cc2nnc3n2N=C(c2cc4ccccc4c(=O)o2)CS3)cc1	22.43%	25.58%	14.86%	10.63%	> 100 µM	> 100 µM	6.25 µg/mL (≈ 13.8 µM)	6.25 µg/mL (≈ 13.8 µM)	6.25 µg/mL (≈ 13.8 µM)	6.25 µg/mL (≈ 13.8 µM)	3.12 µg/mL (≈ 6.91 µM)	–	–	–	–
CS(=O)(=O)c1ccc(Cc2nnc3n2N=C(c2ccc(-c4ccccc4)cc2)CS3)cc1	58.2%	60.19%	67.93%	74.77%	12.5 µM	12.5 µM	6.25 µg/mL (≈ 13.6 µM)	6.25 µg/mL (≈ 13.6 µM)	6.25 µg/mL (≈ 13.6 µM)	6.25 µg/mL (≈ 13.6 µM)	6.25 µg/mL (≈ 13.6 µM)	–	–	–	–
